Laboratory results published in ChEMBL document CHEMBL1141374 (J Med Chem, 2007).

Experiments:
[1] = tested on: UO-31; assay: Growth inhibition in UO31 cells; assay type: functional; conditions: Homo sapiens
[2] = tested on: NCI-H322M; assay: Growth inhibition in NCI-H322M cells; assay type: functional; conditions: Homo sapiens
[3] = tested on: M14; assay: Growth inhibition in M14 cells; assay type: functional; conditions: Homo sapiens
[4] = tested on: OVCAR-4; assay: Growth inhibition in OVCAR4 cells; assay type: functional; conditions: Homo sapiens
[5] = tested on: UACC-257; assay: Growth inhibition in UACC257 cells; assay type: functional; conditions: Homo sapiens
[6] = tested on: A549; assay: Growth inhibition in A549 cells; assay type: functional; conditions: Homo sapiens
[7] = tested on: EKVX; assay: Growth inhibition in EKVX cells; assay type: functional; conditions: Homo sapiens
[8] = tested on: SNB-75; assay: Growth inhibition in SNB75 cells; assay type: functional; conditions: Homo sapiens
[9] = tested on: 786-0; assay: Growth inhibition in 786-0 cells; assay type: functional; conditions: Homo sapiens
[10] = tested on: BT-549; assay: Growth inhibition in BT549 cells; assay type: functional; conditions: Homo sapiens
[11] = tested on: CAKI-1; assay: Growth inhibition in CAK1-1 cells; assay type: functional; conditions: Homo sapiens
[12] = tested on: SF-539; assay: Growth inhibition in SF539 cells; assay type: functional; conditions: Homo sapiens
[13] = tested on: NCI-H23; assay: Growth inhibition in NCI-H23 cells; assay type: functional; conditions: Homo sapiens
[14] = tested on: ACHN; assay: Growth inhibition in ACHN cells; assay type: functional; conditions: Homo sapiens
[15] = tested on: COLO 205; assay: Growth inhibition in COLO205 cells; assay type: functional; conditions: Homo sapiens
[16] = tested on: U-251; assay: Growth inhibition in U251cells; assay type: functional; conditions: Homo sapiens
[17] = tested on: HOP-92; assay: Growth inhibition in HOP92 cells; assay type: functional; conditions: Homo sapiens
[18] = tested on: SN12C; assay: Growth inhibition in SN12C cells; assay type: functional; conditions: Homo sapiens
[19] = tested on: OVCAR-8; assay: Growth inhibition in OVCAR8 cells; assay type: functional; conditions: Homo sapiens
[20] = Growth inhibition in MDA-MB-231/ATCC cells; assay type: functional; conditions: Homo sapiens
[21] = tested on: SK-MEL-2; assay: Growth inhibition in SK-MEL-2 cells; assay type: functional; conditions: Homo sapiens
[22] = Growth inhibition in HCC116 cells; assay type: functional; conditions: Homo sapiens
[23] = tested on: HT-29; assay: Growth inhibition in HT29 cells; assay type: functional; conditions: Homo sapiens
[24] = tested on: T47D; assay: Growth inhibition in T47D cells; assay type: functional; conditions: Homo sapiens
[25] = tested on: A498; assay: Growth inhibition in A498 cells; assay type: functional; conditions: Homo sapiens
[26] = tested on: SW-620; assay: Growth inhibition in SW620 cells; assay type: functional; conditions: Homo sapiens
[27] = tested on: LOX IMVI; assay: Growth inhibition in LOX IMVI cells; assay type: functional; conditions: Homo sapiens
[28] = Growth inhibition in HS 578T cells; assay type: functional; conditions: Homo sapiens
[29] = tested on: HL-60; assay: Growth inhibition in HL60 cells; assay type: functional; conditions: Homo sapiens
[30] = Cytotoxicity against P-glycoprotein-overexpressing KB-V1 cell line; assay type: cell-based; conditions: Homo sapiens
Outline: (§1)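 Log-phase cells were diluted to 20 000–30 000 cells/mL, seeded, and left to attach overnight. They were then exposed to compounds at 10^–5–10^–12 M for 72 h at 37 °C in 5% CO2. Viable cells were measured by MTT, with absorbance read at 595 nm. Each compound ran in triplicate in at least three independent assays. IC50 came from nonlinear regression, and average values were reported.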

[31] = tested on: OVCAR-5; assay: Growth inhibition in OVCAR5 cells; assay type: functional; conditions: Homo sapiens
[32] = tested on: SF-295; assay: Growth inhibition in SF295 cells; assay type: functional; conditions: Homo sapiens
[33] = tested on: IGROV-1; assay: Growth inhibition in IGROV1 cells; assay type: functional; conditions: Homo sapiens
[34] = tested on: CCRF-CEM; assay: Growth inhibition in CCRF-CEM cells; assay type: functional; conditions: Homo sapiens
[35] = tested on: HCT-116; assay: Cytotoxicity against HCT116 cell line; assay type: cell-based; conditions: Homo sapiens; outline: as §1
[36] = tested on: TK-10; assay: Growth inhibition in TK10 cells; assay type: functional; conditions: Homo sapiens
[37] = tested on: SK-MEL-28; assay: Growth inhibition in SK-MEL-28 cells; assay type: functional; conditions: Homo sapiens
[38] = tested on: UACC-62; assay: Growth inhibition in UACC62 cells; assay type: functional; conditions: Homo sapiens
[39] = tested on: SF-268; assay: Growth inhibition in SF268 cells; assay type: functional; conditions: Homo sapiens
[40] = tested on: KM12; assay: Growth inhibition in KM12 cells; assay type: functional; conditions: Homo sapiens
[41] = tested on: ZR-75-1; assay: Cytotoxicity against ZR-75-1 cell line; assay type: cell-based; conditions: Homo sapiens; outline: as §1
[42] = tested on: SNB-19; assay: Growth inhibition in SNB19 cells; assay type: functional; conditions: Homo sapiens
[43] = tested on: PC-3; assay: Growth inhibition in PC3 cells; assay type: functional; conditions: Homo sapiens
[44] = tested on: NCI-H522; assay: Growth inhibition in NCI-H522 cells; assay type: functional; conditions: Homo sapiens
[45] = Cytotoxicity against KB-3-1 cell line; assay type: cell-based; conditions: Homo sapiens; outline: as §1
[46] = molecular target: Tubulin; assay: Inhibition of tubulin polymerization; assay type: protein-complex assay, Homo sapiens
Outline: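 Kit-based assay run per the manufacturer's instructions. Tubulin (>99% pure, 3 mg/mL) in G-PEM buffer, in a prewarmed plate with compound at 0.03–30 μM. OD340 nm read every 60 s at 37 °C for 1 h.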

[47] = tested on: NCI-H226; assay: Growth inhibition in NCI-H226 cells; assay type: functional; conditions: Homo sapiens
[48] = tested on: SK-MEL-5; assay: Growth inhibition in SK-MEL-5 cells; assay type: functional; conditions: Homo sapiens
[49] = tested on: NCI/ADR-RES; assay: Growth inhibition in NCI/ADR-RES cells; assay type: functional; conditions: Homo sapiens
[50] = tested on: HeLa; assay: Cytotoxicity against HeLa cell line; assay type: cell-based; conditions: Homo sapiens; outline: as §1
[51] = tested on: OVCAR-3; assay: Growth inhibition in OVCAR-3 cells; assay type: functional; conditions: Homo sapiens
[52] = tested on: K562; assay: Growth inhibition in K562 cells; assay type: functional; conditions: Homo sapiens
[53] = tested on: NCI-H460; assay: Growth inhibition in NCI-H460 cells; assay type: functional; conditions: Homo sapiens
[54] = tested on: SK-OV-3; assay: Growth inhibition in SKOV3 cells; assay type: functional; conditions: Homo sapiens
[55] = tested on: HOP-62; assay: Growth inhibition in HOP62 cells; assay type: functional; conditions: Homo sapiens
[56] = tested on: RXF 393; assay: Growth inhibition in RXF393 cells; assay type: functional; conditions: Homo sapiens
[57] = Growth inhibition in HCC15 cells; assay type: functional; conditions: Homo sapiens
[58] = tested on: MCF7; assay: Growth inhibition in MCF7 cells; assay type: functional; conditions: Homo sapiens
[59] = tested on: DU-145; assay: Growth inhibition in DU145 cells; assay type: functional; conditions: Homo sapiens
[60] = tested on: MDA-MB-435; assay: Growth inhibition in MDA-MB-435 cells; assay type: functional; conditions: Homo sapiens
[61] = tested on: HCC 2998; assay: Growth inhibition in HCC2998 cells; assay type: functional; conditions: Homo sapiens

## COc1cc(-c2nncn2-c2ccc3c(ccn3C)c2)cc(OC)c1OC
[1]
  GI50: 32.4 nM
[2]
  GI50: < 10 nM
[3]
  GI50: 18.6 nM
[4]
  GI50: 1050 nM
[5]
  GI50: 245 nM
[6]
  GI50: 37.1 nM
[7]
  GI50: < 10 nM
[8]
  GI50: 12.9 nM
[9]
  GI50: 32.4 nM
[10]
  GI50: 37.1 nM
[11]
  GI50: < 10 nM
[12]
  GI50: < 10 nM
[13]
  GI50: 45.7 nM
[14]
  GI50: 34.7 nM
[15]
  GI50: 28.8 nM
[16]
  GI50: 33.1 nM
[17]
  GI50: 83.2 nM
[18]
  GI50: 63.1 nM
[19]
  GI50: 42.7 nM
[20]
  GI50: 30.9 nM
[21]
  GI50: 166 nM
[22]
  GI50: 30.9 nM
[23]
  GI50: 22.9 nM
[24]
  GI50: 44.7 nM
[25]
  GI50: 15.8 nM
[26]
  GI50: 33.9 nM
[27]
  GI50: 56.2 nM
[28]
  GI50: 16.2 nM
[29]
  GI50: 41.7 nM
[30]
  IC50: 20.8 nM
[31]
  GI50: 47.9 nM
[32]
  GI50: < 10 nM
[33]
  GI50: 35.5 nM
[34]
  GI50: 32.4 nM
[35]
  IC50: 7.39 nM
[36]
  GI50: < 10 nM
[37]
  GI50: < 10 nM
[38]
  GI50: < 10 nM
[39]
  GI50: < 10 nM
[40]
  GI50: < 10 nM
[41]
  IC50: 23.8 nM
[42]
  GI50: 44.7 nM
[43]
  GI50: 19.5 nM
[44]
  GI50: < 10 nM
[45]
  IC50: 9.9 nM
[46]
  IC50: 3000 nM
[47]
  GI50: 85100 nM
[48]
  GI50: 14.1 nM
[49]
  GI50: 20.9 nM
[50]
  IC50: 8.73 nM
[51]
  GI50: < 10 nM
[52]
  GI50: 14.8 nM
[53]
  GI50: 33.1 nM
[54]
  GI50: 31.6 nM
[55]
  GI50: 18.6 nM
[56]
  GI50: < 10 nM
[57]
  GI50: 35.5 nM
[58]
  GI50: 43.6 nM
[59]
  GI50: < 10 nM
[60]
  GI50: < 10 nM
[61]
  GI50: 24 nM

## COc1ccc(-n2cnnc2-c2cc(OC)c(OC)c(OC)c2)cc1O
[1]
  GI50: 501 nM
[2]
  GI50: 91200 nM
[3]
  GI50: 295 nM
[4]
  GI50: 417 nM
[5]
  GI50: > 100000 nM
[6]
  GI50: 1000 nM
[8]
  GI50: 251 nM
[9]
  GI50: 501 nM
[10]
  GI50: 3630 nM
[11]
  GI50: 708 nM
[12]
  GI50: 372 nM
[13]
  GI50: 4270 nM
[14]
  GI50: 417 nM
[15]
  GI50: 1170 nM
[16]
  GI50: 407 nM
[17]
  GI50: 617 nM
[18]
  GI50: 603 nM
[19]
  GI50: 977 nM
[20]
  GI50: 977 nM
[21]
  GI50: 724 nM
[22]
  GI50: 398 nM
[23]
  GI50: 2880 nM
[24]
  GI50: 269 nM
[25]
  GI50: 417 nM
[26]
  GI50: 380 nM
[27]
  GI50: 550 nM
[28]
  GI50: 363 nM
[29]
  GI50: 389 nM
[30]
  IC50: 544 nM
[31]
  GI50: 1950 nM
[32]
  GI50: 302 nM
[33]
  GI50: 447 nM
[34]
  GI50: 295 nM
[35]
  IC50: 88.9 nM
[36]
  GI50: 7410 nM
[37]
  GI50: 427 nM
[38]
  GI50: 407 nM
[39]
  GI50: 257 nM
[40]
  GI50: 141 nM
[41]
  IC50: 141 nM
[42]
  GI50: 407 nM
[43]
  GI50: 288 nM
[44]
  GI50: 263 nM
[45]
  IC50: 57.3 nM
[46]
  IC50: 6000 nM
[47]
  GI50: > 100000 nM
[48]
  GI50: 288 nM
[49]
  GI50: 1550 nM
[50]
  IC50: 25 nM
[51]
  GI50: 195 nM
[52]
  GI50: 209 nM
[53]
  GI50: 407 nM
[54]
  GI50: 316 nM
[55]
  GI50: 490 nM
[56]
  GI50: 309 nM
[57]
  GI50: 631 nM
[58]
  GI50: 617 nM
[59]
  GI50: 661 nM
[60]
  GI50: 24.6 nM
[61]
  GI50: 933 nM
